A word on the Kd: it is the free concentration of one partner at which half of the binding sites on the other are occupied at equilibrium, for simple one-to-one binding. Higher therefore signals weaker binding.

The target of one test is T1, full‐length syntenin (Homo sapiens, UniProt O00560).
T1 sequence (O00560 1-298): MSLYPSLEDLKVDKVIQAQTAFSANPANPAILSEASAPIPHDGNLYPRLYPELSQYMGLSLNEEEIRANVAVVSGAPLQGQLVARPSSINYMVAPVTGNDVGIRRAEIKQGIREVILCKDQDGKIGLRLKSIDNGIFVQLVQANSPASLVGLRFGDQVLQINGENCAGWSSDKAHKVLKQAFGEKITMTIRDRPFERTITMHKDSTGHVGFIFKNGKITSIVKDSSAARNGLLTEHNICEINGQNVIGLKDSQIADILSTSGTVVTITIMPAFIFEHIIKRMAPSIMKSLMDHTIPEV
As to the kind of experiment: Surface plasmon resonance. The test is classed as binding. The following applies: used as reference channel; 10 mM HEPES, 150 mM NaCl, 0.005% Tween20, pH 7.4.

The test system of a further test is syntenin PDZ1‐2. The test is described as follows: Clonal phage ELISA against PDZ1‐2. The test is classed as binding. To be noted: clonal ELISA against the baits PDZ1, PDZ2 or PDZ1‐2. The essentials:
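Syntenin PDZ1‑2 (107–275), PDZ1 (107–199) and PDZ2 (198–275) were expressed in E. coli ER2566 and purified by nickel affinity. Clones came from five rounds of selection of M13 gene‑8 libraries (random C‑terminal heptamers or internal dodecamers) on immobilized PDZ1‑2, with PBS/0.05% Tween 20 washes. Clones binding PDZ1‑2 but not control GST were sequenced, then each was tested by phage ELISA against immobilized PDZ1‑2, PDZ1 and PDZ2.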

A further test concerns syntenin. The test is described as follows: Co-immunoprecipitation of endogenous nectin-1 and syntenin in MCF‐7 cells. The test is classed as cell-based. The following applies: IP with nectin‐1 specific antibody, immunoblot with anti‐syntenin antibody.
The subject of a further test is C‐terminus of nectin‐1. The test is classed as binding. The following applies: bait C‐terminus of nectin‐1. The essentials: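 Bait was transformed into MaV203 yeast, followed by 100 μg human fetal brain cDNA library in pEXP‑AD502. About 5 × 10^5 transformants were plated on medium lacking Trp/Leu/His with 20 mM 3‑amino‑1,2,4‑triazole, 30 °C, 5 days. Positives were checked on uracil and β‑galactosidase reporters, PCR‑amplified and retested in fresh bait yeast. Multi‑product colonies were discarded. Inserts were sequenced and in‑frame GAL4AD clones kept.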

In a further test the test system is nectin‐1. The test is classed as cell-based. To be noted: freshly plated MCF‐7 cells, fibronectin-coated coverslips, 5 h.
In test [1] the target is T2, full-length syntenin (SPR analyte) (UniProt O00560 1-298).
T2 sequence (looked up): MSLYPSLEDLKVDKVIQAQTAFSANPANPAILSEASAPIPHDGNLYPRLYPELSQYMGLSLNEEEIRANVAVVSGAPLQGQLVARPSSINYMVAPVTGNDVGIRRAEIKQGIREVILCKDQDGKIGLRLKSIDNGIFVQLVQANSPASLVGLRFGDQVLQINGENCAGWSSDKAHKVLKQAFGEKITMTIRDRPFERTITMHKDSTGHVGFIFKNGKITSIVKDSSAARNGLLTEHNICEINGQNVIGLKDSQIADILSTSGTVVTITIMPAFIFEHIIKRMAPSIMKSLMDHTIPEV
As to the kind of experiment: SPR. (Surface plasmon resonance follows binding to a sensor surface in real time, without labels.)

“Also recorded” adds a separate entry of the source. *: point of attachment. Biotin = O=C1N[C@H]2[C@H](CS[C@H]2CCCCC(=O)*)N1

Turning to “Biot‐RMRKKDEGSYDLGERKPSSAAYQKAPTKEFpYA‐COOH”, at full‐length syntenin, the “binding to syntenin by SPR (in words)” value is “nonbinding”. As for SHWTIDI, in the test with syntenin PDZ1‐2, the “binding in clonal phage ELISA (in words)” value was “both PDZ domains are necessary for binding to this peptide”.

In the case of YYWAATGENVYS, in the test on syntenin PDZ1‐2, the “binding in clonal phage ELISA (in words)” value is reported as “loss of binding in phage ELISAs”.

B1: nectin‐1: cell adhesion protein PVRL1, also called nectin-1 (protein)
chain: QVVQVNDSMYGFIGTDVVLHCSFANPLPSVKITQVTWQKSTNGSKQNVAIYNPSMGVSVLAPYRERVEFLRPSFTDGTIRLSRLELEDEGVYICEFATFPTGNRESQLNLTVMAKPTNWIEGTQAVLRAKKGQDDKVLVATCTSANGKPPSVVSWETRLKGEAEYQEIRNPNGTVTVISRYRLVPSREAHQQSLACIVNYHMDRFKESLTLNVQYEPEVTIEGFDGNWYLQRMDVKLTCKADANPPATEYHWTTLNGSLPKGVEAQNRTLFFKGPINYSLAGTYICEATNPIGTRSGQVEVNITEFPYTPSPPEHGRRAGPVPTAIIGGVAGSILLVLIVVGGIVVALRRRRHTFKGDYSTKKHVYGNGYSKAGIPQHHPPMAQNLQYPDDSDDEKKAGPLGGSSYEEEEEEEEGGGGGERKVGGPHPKYDEDAKRPYFTVDEAEARQDGYGDRTLGYQYDPEQLDLAENMVSQNDGSFISKKEWYV
Consider B1, for which the “co-IP of endogenous proteins (in words)” value in the test on syntenin is on record as “confirmed an interaction between the endogenous proteins”.

B2: syntenin: small adaptor protein with PDZ1-2 tandem (protein)
chain: MSLYPSLEDLKVDKVIQAQTAFSANPANPAILSEASAPIPHDGNLYPRLYPELSQYMGLSLNEEEIRANVAVVSGAPLQGQLVARPSSINYMVAPVTGNDVGIRRAEIKQGIREVILCKDQDGKIGLRLKSIDNGIFVQLVQANSPASLVGLRFGDQVLQINGENCAGWSSDKAHKVLKQAFGEKITMTIRDRPFERTITMHKDSTGHVGFIFKNGKITSIVKDSSAARNGLLTEHNICEINGQNVIGLKDSQIADILSTSGTVVTITIMPAFIFEHIIKRMAPSIMKSLMDHTIPEV
modifications: left off: GAL4AD, end not stated, kept
Turning to B2, the “Y2H preference (in words)” value in the test on C‐terminus of nectin‐1 is recorded as “preferred nectin‐1 binder; also recorded: favored ligand of the C‐terminus of nectin‐1”. Besides, the “colocalization (in words)” value in the test on nectin‐1 is recorded as “colocalizes with nectin‐1 at the sites of cell–cell contacts”.

B3: N-terminal biotinylated nectin-1 C-terminal peptide (peptide)
peptide: Biotin-AENMVSQNDGSFISKKEWYV-OH
SMILES: CC[C@H](C)[C@H](NC(=O)[C@H](Cc1ccccc1)NC(=O)[C@H](CO)NC(=O)CNC(=O)[C@H](CC(=O)O)NC(=O)[C@H](CC(N)=O)NC(=O)[C@H](CCC(N)=O)NC(=O)[C@H](CO)NC(=O)[C@@H](NC(=O)[C@H](CCSC)NC(=O)[C@H](CC(N)=O)NC(=O)[C@H](CCC(=O)O)NC(=O)[C@H](C)NC(=O)CCCC[C@@H]1SC[C@@H]2NC(=O)N[C@@H]21)C(C)C)C(=O)N[C@@H](CO)C(=O)N[C@@H](CCCCN)C(=O)N[C@@H](CCCCN)C(=O)N[C@@H](CCC(=O)O)C(=O)N[C@@H](Cc1c[nH]c2ccccc12)C(=O)N[C@@H](Cc1ccc(O)cc1)C(=O)N[C@H](C(=O)O)C(C)C
B3 had an equilibrium dissociation constant (Kd) in test [1] of 14 µM.

Values taken from PMC4819696 (Febs Letters, 2016).
